PLCb3 inh = human PLC-beta3 inhibitors, primary screen, biochemical, fluorescence; 370,000 compounds, 0.18% hits; 1-phosphatidylinositol 4,5-bisphosphate phosphodiesterase beta-3 (Homo sapiens), Q01970; inhibition, % at 12.2 µM; Purified PLC-beta3, fluorogenic substrate; in the data active = inhibition above about 11%;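 note: 0% = median of compound wells on plate and 100% = full blocker control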
Target sequence (Q01970 whole entry, looked up): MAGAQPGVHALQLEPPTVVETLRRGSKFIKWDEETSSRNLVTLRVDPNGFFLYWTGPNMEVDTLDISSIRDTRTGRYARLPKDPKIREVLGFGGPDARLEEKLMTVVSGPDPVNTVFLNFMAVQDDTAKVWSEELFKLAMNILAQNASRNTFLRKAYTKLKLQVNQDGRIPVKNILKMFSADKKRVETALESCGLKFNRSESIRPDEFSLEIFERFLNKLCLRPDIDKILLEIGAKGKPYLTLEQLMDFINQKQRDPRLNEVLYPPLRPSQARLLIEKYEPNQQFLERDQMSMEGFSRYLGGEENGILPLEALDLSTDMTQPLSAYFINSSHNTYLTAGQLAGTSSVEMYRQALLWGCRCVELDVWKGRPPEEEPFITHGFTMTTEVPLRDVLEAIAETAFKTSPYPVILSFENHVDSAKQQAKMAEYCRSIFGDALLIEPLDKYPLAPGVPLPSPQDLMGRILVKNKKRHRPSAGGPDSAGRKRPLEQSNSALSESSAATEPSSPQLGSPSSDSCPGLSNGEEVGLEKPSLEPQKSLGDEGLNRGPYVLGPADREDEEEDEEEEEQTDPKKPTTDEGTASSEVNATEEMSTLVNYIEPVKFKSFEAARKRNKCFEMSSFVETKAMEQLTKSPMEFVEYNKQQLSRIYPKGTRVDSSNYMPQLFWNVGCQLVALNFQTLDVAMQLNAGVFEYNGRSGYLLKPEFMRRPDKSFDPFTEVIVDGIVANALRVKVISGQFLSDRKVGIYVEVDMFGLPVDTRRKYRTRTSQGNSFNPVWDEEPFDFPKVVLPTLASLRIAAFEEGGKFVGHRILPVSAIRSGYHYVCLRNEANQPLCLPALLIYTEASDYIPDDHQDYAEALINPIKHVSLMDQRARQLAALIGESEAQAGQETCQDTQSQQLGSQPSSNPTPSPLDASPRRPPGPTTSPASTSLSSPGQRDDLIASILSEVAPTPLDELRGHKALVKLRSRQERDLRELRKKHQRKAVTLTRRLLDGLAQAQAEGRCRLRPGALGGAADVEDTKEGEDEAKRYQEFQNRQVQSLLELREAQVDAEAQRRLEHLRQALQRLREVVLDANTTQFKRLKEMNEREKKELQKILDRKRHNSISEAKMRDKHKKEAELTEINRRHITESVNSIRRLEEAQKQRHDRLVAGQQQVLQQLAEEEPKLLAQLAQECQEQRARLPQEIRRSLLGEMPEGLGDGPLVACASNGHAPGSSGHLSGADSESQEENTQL
ASAP1 inh = inhibitors of human ASAP1 ArfGAP activity, primary screen, biochemical, fluorescence polarization. Arf-GAP with SH3 domain, ANK repeat and PH domain-containing protein 1 (Homo sapiens), …. ASAP1-stimulated ARF1 GTP hydrolysis, GDP FP detection. inhibition, % at 16.5 µM. 360,000 compounds, 0.19% hits. AID 624377, 2012; in the data active = inhibition above about 25%;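 note: 0% = vehicle with enzyme and substrate and 100% = no enzyme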
ARFGAP1 inhibitor = inhibitors of rat ARFGAP1 GAP activity, primary screen, biochemical, fluorescence polarization, GDP tracer | ADP-ribosylation factor GTPase-activating protein 1 (Rattus norvegicus), Q62848 | inhibition, % at 16.5 µM | 360,000 compounds, 0.26% hits | Arfgap1-stimulated ARF1 GTP hydrolysis, GDP FP detection;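 active = inhibition above a per-plate limit, mean inhibition of low control wells plus 3 SD, cut at about 25% in these data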;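 note: 0% = DMSO wells with enzyme and 100% = wells lacking Arfgap1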
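Material: rat Arfgap1 GAP domain (His6, aa 1-136), purified enzyme. Also added: human ARF1(Δ1-17)-GTP substrate. Compound dosing: 16.5 µM single point, 1.26% DMSO. Timing: enzyme reaction 120 min at 25 °C after 20 min preincubation. Signal: GDP detection by fluorescence polarization. Read-out basis: percent inhibition of GAP-stimulated GDP formation, scaled between DMSO and no-Arfgap1 medians.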
PLCg1 inh = PLC-gamma1 enzyme inhibitors, primary screen, biochemical, fluorescence, purified enzyme; 1-phosphatidylinositol 4,5-bisphosphate phosphodiesterase gamma-1 (Homo sapiens), P19174; fluorogenic substrate; AID 720700, 2013; 370,000 compounds, 0.84% hits; inhibition, % at 12.2 µM; in the data active = inhibition above about 9.5%
sPLA2-III inh = human group III sPLA2 inhibitors, primary screen, biochemical, QFRET, BODIPY PC-A2 liposome substrate; Group 3 secretory phospholipase A2 (Homo sapiens), Q9NZ20; QFRET BODIPY PC-A2 liposome hydrolysis, fluorescence; inhibition, % at 12.2 µM; 370,000 compounds, 0.56% hits;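 active = inhibition above mean plus 3 SD of compounds lying within the high and low control bounds, cut at about 19% in these data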;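 note: 0% = median of test compound wells and 100% = no enzyme DMSO wells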
hGIII sPLA2 conf = human group III sPLA2 inhibitors, confirmation, biochemical, QFRET, triplicate. 2,000 compounds, 34% hits. recombinant hGIII-sPLA2, BODIPY PC-A2 QFRET fluorescence. shares compounds with sPLA2-III inh. inhibition, % at 12.2 µM;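 active = mean inhibition across triplicates above the hit cutoff set in the earlier primary screen, cut at about 19% in these data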;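 note: 0% = enzyme with DMSO and 100% = DMSO wells lacking enzyme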
BODIPY interf = 535nm fluorescence optical interference, confirmation, artefact control for HGIII-sPLA2 inhibitor project, biochemical, QFRET | shares compounds with sPLA2-III inh | BODIPY FL product fluorescence interference | 2,000 compounds, 8.5% hits | inhibition, % at 12.2 µM | AID 743282, 2014;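 active = average inhibition above the solvent-only control mean plus 3 SD, cut at about 6% in these data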;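 note: 0% = DMSO with substrate plus product and 100% = DMSO with substrate alone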
* hit, by the source's call. In the library only some 1.9% were active in any assay of this set; here they are far more common.

How did CC(C)C(NC(=O)c1ccccc1)C(=O)OCC(=O)N1CCCCC1 (stereo not given) do in these assays?
PLCb3 inh: 2; ASAP1 inh: 16; ARFGAP1 inhibitor: -4; PLCg1 inh: 8; sPLA2-III inh: -5

Results for CCOC(=O)C1C(c2ccc(C)o2)NC(=O)NC1(O)C(F)(F)F (stereo not given) ?
PLCb3 inh: -10; ASAP1 inh: -9; ARFGAP1 inhibitor: 5; PLCg1 inh: -2; sPLA2-III inh: 20*; hGIII sPLA2 conf: 0; BODIPY interf: -4

How did Cc1ccc(C)c(NC(=O)CN2C(=O)CCSc3ccccc32)c1 do in these assays?
PLCb3 inh: 2; PLCg1 inh: 2; sPLA2-III inh: 8

Results for CC(C)(C)c1ccc(OCCCCCCN2CCNCC2)cc1 ?
PLCb3 inh: -7; ASAP1 inh: -2; ARFGAP1 inhibitor: -5; PLCg1 inh: 1; sPLA2-III inh: 23*; hGIII sPLA2 conf: -6; BODIPY interf: -44

What do the screens show for `Cc1nn(CC(=O)NNC(=S)Nc2ccccc2)c(C)c1[N+](=O)[O-]`?
PLCb3 inh: 5; ASAP1 inh: 11; ARFGAP1 inhibitor: 4; PLCg1 inh: 7; sPLA2-III inh: 20*; hGIII sPLA2 conf: 22*; BODIPY interf: 0

Results for O=C(NN=Cc1ccccc1C(F)(F)F)c1cc(-c2ccc(Cl)cc2)n[nH]1 ?
PLCb3 inh: 5; PLCg1 inh: 4; sPLA2-III inh: -15

How did COC(=O)C1=C(C)N(Cc2ccccc2C(F)(F)F)C(=NCc2ccccc2)NC1c1cccc(F)c1 (stereo not given) do in these assays?
PLCb3 inh: -8; ASAP1 inh: -12; ARFGAP1 inhibitor: 0; PLCg1 inh: -2; sPLA2-III inh: 0

What do the screens show for `COC(=O)[C@]12C[C@H](CC(=O)NCc3ccc(C)o3)C(=O)N(Cc3ccc4c(c3)OCO4)C1=C[C@H](C(C)(C)C)O[C@@H]2C`?
PLCb3 inh: 5; ASAP1 inh: -5; ARFGAP1 inhibitor: 3; PLCg1 inh: 1; sPLA2-III inh: -18

How did O=C(COC(=O)c1ccccc1O)NC12CC3CC(CC(C3)C1)C2 do in these assays?
PLCb3 inh: 3; ASAP1 inh: 4; ARFGAP1 inhibitor: 0; PLCg1 inh: 2; sPLA2-III inh: -14

How did CN(C(=O)C1CCN(c2cncnc2)CC1)C1CCCCC1 do in these assays?
PLCb3 inh: -8; PLCg1 inh: -7; sPLA2-III inh: 7

Results for Cc1ccc(C(=O)CSc2nnc(-c3ccccc3)n2-c2ccccc2)o1 ?
PLCb3 inh: 4; ASAP1 inh: 10; ARFGAP1 inhibitor: -18; PLCg1 inh: -2; sPLA2-III inh: -19

How did COC(=O)C1=C(C)N(Cc2ccc(C(F)(F)F)cc2)C(=NCc2ccccc2C(F)(F)F)NC1c1ccccc1C(F)(F)F (stereo not given) do in these assays?
PLCb3 inh: -2; ASAP1 inh: 4; ARFGAP1 inhibitor: 7; PLCg1 inh: -1; sPLA2-III inh: 4

Results for CN(CCCOC(=O)c1occ2ccccc12)C1CN(Cc2cn(Cc3ccccc3Cl)nn2)S(=O)(=O)C1 (stereo not given) ?
PLCb3 inh: 0; PLCg1 inh: 0; sPLA2-III inh: -19

Results for COC(=O)[C@]12C[C@H](CC(=O)N3CCC(c4ccccc4)CC3)C(=O)N(Cc3cccc4ccccc34)C1=C[C@H](C(C)C)O[C@@H]2C1CC1 ?
PLCb3 inh: 4; PLCg1 inh: 1; sPLA2-III inh: -7

Results for COc1ccc(NC(=S)c2ccc(N(C)C)cc2)cc1 ?
PLCb3 inh: -8; ASAP1 inh: -16; ARFGAP1 inhibitor: 9; PLCg1 inh: -4; sPLA2-III inh: 20*; hGIII sPLA2 conf: 10; BODIPY interf: -5

How did OCCN(CCO)CC(O)COc1ccc(Br)cc1 (stereo not given) do in these assays?
PLCb3 inh: 8; ASAP1 inh: -9; ARFGAP1 inhibitor: -9; PLCg1 inh: 5; sPLA2-III inh: -1

What do the screens show for `O=C(OCc1cn(Cc2ccc(F)c(F)c2)nn1)N1CCOCC1`?
PLCb3 inh: -6; PLCg1 inh: 2; sPLA2-III inh: 19*; hGIII sPLA2 conf: -3; BODIPY interf: -2

What do the screens show for `Cc1nnc(SCC(=O)Nc2sc3c(c2C#N)CCCCC3)n1N`?
PLCb3 inh: -2; ASAP1 inh: -4; ARFGAP1 inhibitor: -1; PLCg1 inh: -3; sPLA2-III inh: -4

How did CCOC(=O)N1CCN(C(=O)C[C@@H]2C[C@@]3(C(=O)OCC)CCCC=C3N(CCc3ccc(OC)c(OC)c3)C2=O)CC1 do in these assays?
PLCb3 inh: 2; ASAP1 inh: 3; ARFGAP1 inhibitor: 6; PLCg1 inh: -2; sPLA2-III inh: -8

Results for CCOC(=O)N1CCN(C(=O)C[C@H]2C[C@@]3(C(=O)OC)C(=C[C@H](C(C)(C)C)O[C@@H]3C)N(Cc3ccco3)C2=O)CC1 ?
PLCb3 inh: 1; PLCg1 inh: 2; sPLA2-III inh: -3

Results for NC(c1csc(Nc2ccc(C(=O)NCCCO)cn2)n1)C1CCCCC1 (stereo not given) ?
PLCb3 inh: -38; ASAP1 inh: -8; ARFGAP1 inhibitor: -5; PLCg1 inh: -26; sPLA2-III inh: 23*; hGIII sPLA2 conf: 7; BODIPY interf: -19

Results for CC[C@H](C)[C@@H](CN[C@H](C)CNC)NCCC(c1ccccc1)c1ccccc1 ?
PLCb3 inh: 1; ASAP1 inh: 5; ARFGAP1 inhibitor: -2; PLCg1 inh: 5; sPLA2-III inh: 26*; hGIII sPLA2 conf: 4; BODIPY interf: -27

How did CC1=C(C(=O)Nc2ccccc2C)C(c2ccc(C)o2)NC(=S)N1 (stereo not given) do in these assays?
PLCb3 inh: -4; ASAP1 inh: 3; ARFGAP1 inhibitor: 4; PLCg1 inh: -4; sPLA2-III inh: 20*; hGIII sPLA2 conf: 22*; BODIPY interf: -4

How did Cc1cc(C(=O)NCC(=O)OCC(=O)N(C(C)C)C(C)C)ccc1[N+](=O)[O-] do in these assays?
PLCb3 inh: 3; ASAP1 inh: 9; ARFGAP1 inhibitor: -1; PLCg1 inh: 2; sPLA2-III inh: 21*; hGIII sPLA2 conf: 1; BODIPY interf: -9

Results for Fc1ccc(Cc2nnc(-c3cccs3)o2)cc1 ?
PLCb3 inh: 2; ASAP1 inh: 7; ARFGAP1 inhibitor: -3; PLCg1 inh: 2; sPLA2-III inh: 0

Results for C=CCN1[C@@H](Cc2ccccc2)COc2cccc(F)c2S1(=O)=O ?
PLCb3 inh: 2; PLCg1 inh: 1; sPLA2-III inh: 3

Assay outcomes from PubChem BioAssay.
